According to article PMC12297526 (Communications Chemistry, 2025):
Like-named read-outs stand apart in the source and are kept apart here.

Key:
[1] = 0.1 M KCl; ref 4 (supplement), 15; cited from earlier work
[2] = cited from earlier work; for pMn: 11 (supplement), 8, 17, 18, 34
Zn = format: physicochemical; settings: pH = 6.0, 25 mM Zn(II), 37 °C, 1 mM complex; mean ± SD, n = 3
[3] = pH 7.4, 25 °C, [Cu(II)] = 10^-5 M; cited from earlier work
normal BALB/c mice = experiment: In vivo T1-weighted MRI of normal mice, 3.0 T clinical scanner; settings: intravenous, 0.05 mmol kg^−1
How it was run: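 Male BALB/c mice (25 ± 3 g) anaesthetised with avertin (0.6 mL per 20 g) and imaged in a mouse coil at 3.0 T. Coronal and transverse T1-weighted baseline scans taken, then complex given i.v. in PBS pH 7.4 at 0.05 mmol kg−1 and scanning continued ~30 min. Relative enhancement = (SIpost – SIpre)/SIpre × 100% from ROIs on liver and kidney.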

[4] = log P estimation by UPLC retention time; format: physicochemical; settings: estimated from UPLC retention time with calibration standards
How it was run: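 Complexes and standards (DMSO, DMF, pyridine, phenol, nitrobenzene) run on reversed-phase UPLC. C18, 2.5 μm, 2.1 × 100 mm column; 10 mM ammonium acetate/ACN gradient at 0.4 mL min−1. Calibration of log TR against known log P for the standards; complex log P read from its retention time.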

[5] = pH-potentiometric titration, thermodynamic stability constants of Mn; format: physicochemical; settings: for log KMnL: I = 0.1 M KCl, 25 °C, mean ± SD, n = 3
How it was run: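 Ligand and Mn(II) (1.05:1 molar) in 0.1 M KCl titrated with 0.5 M NaOH from pH 1.7 to 12.0 at 25 °C under nitrogen. MnCl2 stock held at pH 6 and calibrated by ICP-MS. Data fitted for stability constants and speciation; titrations in triplicate. pMn calculated at pH 7.4.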

[6] = 20 MHz, 298 K; cited from earlier work
Solubility in pure water = format: physicochemical; settings: 25 °C
[7] = complexes with heptadentate ligands

## O=C(O)CN1CCNCCN(CC(=O)O)CCNCC1 [1,7-DO2A]
[1]
  Σ log KiH: 28.05

## O=C(O)CN1CCNCCN(CC(=O)O)CCN(CC(=O)O)CC1 [DO3A]
[2]; [7]
  log KMnL: 16.55

## CCOc1ccc(C[C@@H](CN(CCN(CC(=O)[O-])CC(=O)[O-])CC(=O)[O-])N(CC(=O)[O-])CC(=O)[O-])cc1.[Gd+3].[Na+].[Na+] [Gd(EOB-DTPA)]
Zn
  t1/2 (dissociation half-life): 0.25 h

## O=C([O-])CN1CCNCCNCCN(CC(=O)[O-])CC1.[Mn+2] [Mn(1,4-DO2A)]
[2]; introduction, Mn(1,4-DO2A) vs Mn(NOTA)
  log KMnL: 16.1
[3]
  half-life (t1/2): 48 h
Normal BALB/c mice
  excretion route / organ preference seen by MRI: predominantly excreted through the renal route
[4]
  log P: 0.57
[5]
  log KMnL: 15.5
[5]; pH 7.4, [Mn(II)] = [L] = 10^−5 M
  pMn: 7.20
[6]
  ^20r1 (relaxivity): 2.1 mM⁻¹ s⁻¹
Solubility in pure water
  Solubility: 260 mg/mL

## O=C([O-])CN1CCNCCN(CC(=O)[O-])CCNCC1.[Mn+2] [Mn(1,7-DO2A)]
[4]
  log P: 0.47
[5]
  log KMnL: 14.7

## O=C([O-])CN1CCNCCN(CC(=O)[O-])Cc2cccc(n2)C1.[Mn+2] [Mn(3,9-PC2A)]
[2]; 0.15 M NaCl
  pMn: 8.64
[2]; 0.15 M NaCl, 11 (supplement), 17
  log KMnL: 17.09
[3]
  half-life (t1/2): 21 h

## O=C(O)CN1CCN(CC(=O)O)Cc2cccc(n2)CN(CC(=O)O)CC1 [PCTA]
[2]; [7]
  log KMnL: 16.83

## Mn(EDTA)
[2]; 0.15 M NaCl
  pMn: 7.83
[3]
  half-life (t1/2): 0.08 h
